Calls of active or inactive are those of the source. No cut-off for these calls is given here.

For assay [1], the target named is T1, Botulinum neurotoxin type A (Clostridium botulinum, UniProt P0DPI0). The assay is described as follows: Inhibition of protease activity of recombinant Clostridium botulinum BoNT/A light chain (425 amino acids) using SNAP-25 as substrate preincubated for 20 followed by substrate addition measured for 25 mins by FRET analysis. Put shortly:
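Compound (from 50X DMSO stock) preincubated 20 min with recombinant 425-aa BoNT/A LC (56 nM working solution) in 40 mM HEPES, 0.1% Triton X-100, pH 7.4. SNAPtide FRET substrate (6 µM solution) then added and read for 25 min at ex 490/em 523 nm. V0 taken from linear slopes, in duplicate at ≥4 inhibitor dilutions, normalized to DMSO. IC50 from Hill-equation fit.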

Assay [2] concerns the target Botulinum neurotoxin type A (Clostridium botulinum) (UniProt P0DPI0). The assay is described as follows: Inhibition of BoNT/A light chain mediated proteolysis of CFP and YFP tagged full-length SNAP-25 expressed in BoCells at 25 uM after 20 hrs by fluorescence assay.
Assay [3] has the same target. The assay is described as follows: Inhibition of BoNT/A induced paralysis in intoxicated CD1 mouse hemidiaphragm muscles assessed as increase in half paralysis time at 20 uM pretreated for 1 hr followed by intoxication.
Assay [4] has the same target. The conditions noted are these: 12.5 uM.
For assay [5], the target named is T1, Botulinum neurotoxin type A. The assay can be described thus: Uncompetitive inhibition of recombinant Clostridium botulinum BoNT/A light chain (425 amino acids) using SNAP-25 as substrate preincubated for 20 followed by substrate addition measured for 25 mins by Lineweaver-Burk plot analysis.

T1 sequence (P0DPI0 2-448 limits assumed): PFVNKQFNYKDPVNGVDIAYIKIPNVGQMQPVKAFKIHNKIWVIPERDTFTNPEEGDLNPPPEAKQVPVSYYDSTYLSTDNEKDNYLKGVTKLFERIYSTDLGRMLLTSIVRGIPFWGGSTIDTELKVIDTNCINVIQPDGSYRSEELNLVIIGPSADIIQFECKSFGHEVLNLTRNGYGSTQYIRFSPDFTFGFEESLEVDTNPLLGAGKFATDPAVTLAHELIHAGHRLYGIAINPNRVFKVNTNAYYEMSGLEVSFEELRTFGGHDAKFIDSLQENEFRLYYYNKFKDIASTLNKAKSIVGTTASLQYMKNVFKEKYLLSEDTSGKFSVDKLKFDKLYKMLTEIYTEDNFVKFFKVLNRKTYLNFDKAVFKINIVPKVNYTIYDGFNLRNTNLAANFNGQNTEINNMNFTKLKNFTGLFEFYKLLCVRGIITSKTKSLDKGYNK
Chain of Botulinum neurotoxin type A (Clostridium botulinum) (P0DPI0 2-448 limits assumed): as above

For the molecule `CN(c1cccc(Cl)c1)S(=O)(=O)c1ccc(O)c2ncccc12`, in assay [1], the half-inhibitory concentration (IC50) amounted to 4.28 µM.
On to `O=S(=O)(c1ccc(O)c2ncccc12)N1CCCCC1`, for which, in assay [1], the IC50 is 18.3 µM.
Same read-out and setting: as for `CNc1ccc2c(S(=O)(=O)N3CCc4c(Cl)cccc43)ccc(O)c2n1`, the figure is 37.6 µM.
As to `Nc1ccc2c(S(=O)(=O)N3CCc4c(Cl)cccc43)ccc(O)c2n1`, the IC50 in assay [1] is 3.36 µM. The inhibition entry in assay [2] and in assay [3] was “Active” each time.
Consider `CNNc1ccc2c(S(=O)(=O)N3CCc4c(Cl)cccc43)ccc(O)c2n1`, for which, in assay [1], the half-maximal inhibitory concentration (IC50) amounted to 3.26 µM. The inhibition result in assay [2], in assay [3] and in assay [4] was “Active” in each case.
For `O=S(=O)(c1ccc(O)c2ncccc12)N1CCc2ccc(Cl)cc21`, the IC50 in assay [1] is 12.8 µM.
`CN(c1ccccc1)S(=O)(=O)c1ccc(O)c2ncccc12`: in assay [1], the half-maximal inhibitory concentration (IC50) was found to be 7.19 µM.
Turning to `O=S(=O)(c1ccc(O)c2ncccc12)N1CCc2c(Cl)cccc21`, the IC50 in assay [1] is 3.66 µM. Moreover, the inhibition constant Ki in assay [5] is 2.03 µM. For the same molecule, the inhibition result in assay [2] and in assay [3] was “Active” in each case.
For `CCNc1ccc2c(S(=O)(=O)N3CCc4c(Cl)cccc43)ccc(O)c2n1`, the IC50 in assay [1] came to 28.6 µM.
On the same count and under the same terms, for `O=S(=O)(Nc1cccc(Cl)c1)c1ccc(O)c2ncccc12` the value was 7.32 µM; for `O=S(=O)(Nc1ccccc1)c1ccc(O)c2ncccc12`, 12.7 µM.
Regarding `Oc1c(C(Nc2ccccn2)c2ccccc2)ccc2cccnc12` (stereo not drawn), the inhibition result in assay [2] and in assay [3] was “inactive” each time.
As for `CC(=O)NNc1ccc2c(S(=O)(=O)N3CCc4c(Cl)cccc43)ccc(O)c2n1`, in assay [1], the IC50 turned out to be 5.39 µM. For the same molecule, the inhibition entry in assay [2] was “inactive”. In addition, the inhibition entry in assay [3] was “Active”.
On to `NNc1ccc2c(S(=O)(=O)N3CCc4c(Cl)cccc43)ccc(O)c2n1`, for which, in assay [1], the 50% inhibitory concentration (IC50) was found to be 1.55 µM. Besides, the inhibition constant (Ki) in assay [5] is 0.895 µM. The inhibition result in assay [2] was “inactive”. The inhibition entry in assay [3] was “Active”.

The term IC50 denotes the point on the concentration scale where inhibition reaches its midpoint. One may read the Ki as a measure of affinity in units of concentration, obtained from inhibition or displacement.
